Assay outcomes (PubChem BioAssay)
KLF5 inhibitor: inhibitors of KLF5 expression. DLD-1 KLF5 promoter-luciferase reporter, luminescence. inhibition, % at 5 µM. actives 0.23% (n = 290,000). AID 1700;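 active means inhibition above a per-plate limit of that plate's mean compound inhibition plus 3 SD, cut at about 60% in these data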;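 further: 0% = DMSO wells and 100% = LY294002 at 200 µM; higher means less KLF5 promoter-driven luciferase light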
Beta cell apopt: beta cell apoptosis inhibition; INS-1E cytokine-induced death, ATP luminescence, 48 h; percent of positive-control rescue, neutral wells zero; protection from apoptosis, % (test concentration not listed); actives 0.8% (n = 300,000); AID 435005;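 active means Every replicate reaches about 75%, or at least half do and their mean reaches it too, limit read from the data; inconclusive means At least half of replicates reach the limit but their mean does not; inactive means Under half of replicates reach the limit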;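 further: 0% = cytokine-treated negative control wells and 100% = positive control rescue; higher means more ATP so stronger rescue from cytokine killing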
T cruzi inh: blocks replication of Trypanosoma cruzi. inhibition, % (concentration not given with the values). T. cruzi beta-gal in NIH3T3, luminescence, 90 h. actives 1.4% (n = 300,000). AID 1885;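 active means mean inhibition across valid replicates above about 55%, limit read from the data; inconclusive means mean below that limit but half or more replicates reach it; inactive means mean below it, under half of replicates reach it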;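 further: signal also drops with host cell toxicity which is not excluded here; 0% = plate median of DMSO wells and 100% = zero luminescence signal; higher percent means less beta-gal luminescence so fewer parasites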
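assay system = mouse NIH/3T3 fibroblasts infected with β-gal-expressing T. cruzi Tulahuen C4 | input = 5,000 NIH/3T3 host cells per well | buffer or medium = DMEM plus 2% FBS | timing = 3 h host attachment, then at least 90 h co-culture | measured by = GalScreen luminescence, 60 min | evaluation = luminescence reflecting intracellular parasite burden, expressed as percent inhibition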
HIF act: HIF pathway transcriptional activation; U2OS HRE-luciferase reporter, luminescence; normalized: DMSO 0%, desferrioxamine 100%; activation, % at 7.5 µM (by protocol); actives 0.32% (n = 300,000); AID 1910;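 active means mean activation of at least 10% of the iron chelator positive control signal, with at least half of replicates also reaching 10%; inconclusive means mean and replicate majority disagree about reaching 10%; inactive means mean and most replicates under 10%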
A1 inh: inhibitors of the anti-apoptotic protein A1, read as caspase activation; caspase activation, % (no concentration beside the values); actives 0.066% (n = 330,000); MEF A1-2A-BIM cells, Caspase-Glo 3/7 luminescence, 3 h; percent of clofoctol response, vehicle zero;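 active means over half of replicate activation scores above 10%, or exactly half above 10 with the replicate mean above 10; inconclusive means replicate mean below 10 yet half the replicates above 10; inactive means over half of replicates below 10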
KLF5 confirm: KLF5 inhibition, confirmation assay; AID 1834; shares compounds with KLF5 inhibitor; DLD-1 KLF5 promoter firefly luciferase reporter, luminescence; inhibition, % at 4 µM; actives 79% (n = 610);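 active means inhibition above a set limit taken from the earlier primary screen, cut at about 63% in these data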;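 further: 0% = DMSO wells and 100% = LY294002 at 200 µM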
IEC-6 tox: counter-screen for KLF5 inhibitors: cytotoxicity in rat IEC-6 cells | AID 1905 | shares compounds with KLF5 inhibitor | IEC-6 rat intestinal cells, viability luminescence | inhibition, % at 4 µM | actives 56% (n = 610); in the data active means inhibition above about 23%;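 further: cells exposed to compounds for 48 hours before viability read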
Starred values were filed as active, the others as inactive; u = inconclusive; x = no result shown. Compounds with a hit are over-represented: about 2.3% of the library has one in this group of screens.

SMILES	KLF5 inhibitor	Beta cell apopt	T cruzi inh	HIF act	A1 inh	KLF5 confirm	IEC-6 tox
O=C(N/N=C/c1ccc2c(c1)OCO2)c1ccc2c(c1)OCCO2	-56	6	-13	2	1	x	x
COc1ccccc1NC(=O)c1cnc(Nc2ccccc2OC)c2ccccc12	72*	26	30	-1	1	71*	47*
Cc1cc(Nc2ccc(Cl)cc2)nc(NCc2ccccc2)n1	-23	16	43	-3	1	x	x
O=C(c1ccc(-c2ccccc2)c(F)c1)C1CCCN(CCCn2cccn2)C1 (stereo unspecified)	-2	4	45	0	1	x	x
COc1ccc(S(=O)(=O)N2CCCCC2)cc1NC(=O)c1ccco1	-7	2	9	0	1	x	x
Cc1ccccc1NC(=S)NC(=O)COc1ccccc1C	-23	x	-2	1	1	x	x
CCN(CC)c1ccc(/C=N/NC(=O)c2cccc(S(=O)(=O)Nc3ccccc3OC)c2)c(O)c1	74*	91*	27	92*	0	79*	33*
COc1cccc(C(NC(C)=O)c2ccc3cccnc3c2O)c1 (stereo unspecified)	91*	82*	57*	38*	1	97*	81*
Cc1ccc(NC(=O)c2cc(C)n(-c3cccc(C)c3)c2C)cc1	78*	5	4	0	0	89*	-1
COc1cccc(CNc2ccc3[nH]c(=O)[nH]c3c2)c1OCc1ccccc1F	-7	4	-17	-1	0	x	x
Cc1cccc(C)c1NC(=O)c1cn(-c2ccccc2)nc1-c1ccccc1	-28	0	-14	0	1	x	x
O=C(NC1CCN(Cc2ccccc2)CC1)C1CCN(S(=O)(=O)c2ccc(Cl)cc2)CC1	-27	22	47	0	-1	x	x
Cc1ccc(S(=O)(=O)N2CCN(C(=O)c3ccc(N4CCCCC4)c([N+](=O)[O-])c3)CC2)cc1	-6	3	6	0	0	x	x
O=C(NCCCN1CCCC1=O)c1cccc(S(=O)(=O)N2CCCCC2)c1	x	3	x	x	0	x	x
N/C(=N\OC(=O)c1ccc(Cl)cc1Cl)c1ccccn1	95*	110*	-1	-2	-6	46	3
Cn1cccc1-c1cc(C(=O)N/N=C/c2cc(Br)ccc2O)[nH]n1	65*	21	9	10*	1	79*	-2
CCc1ccc(C(=O)Nc2nc3ccccc3[nH]2)cc1	84*	44	31	-2	-8	72*	6
CN(C(=O)COC(=O)C1=COCCO1)c1c(N)n(Cc2ccccc2)c(=O)[nH]c1=O	x	-5	-2	0	-1	x	x
Cc1ccc2[nH]c(=O)c3cc(C(=O)NC(C)C)sc3c2c1	-57	6	-3	-3	0	x	x
COc1ccc(-c2csc(=NCCO)n2-c2ccccc2)cc1	-98	5	-8	6	0	x	x
O=C(O)c1ccc(-c2ccc(-c3ccccc3)cc2)s1	90*	-2	-5	-5	-7	92*	4
COc1ccc(OCc2cccc(C(=O)Nn3cc([N+](=O)[O-])cn3)c2)cc1	93*	9	10	-2	-1	103*	5
Oc1cccc(C(Nc2nccs2)c2ccc3cccnc3c2O)c1 (stereo unspecified)	74*	77*	92*	35*	0	92*	63*
O=C(N/N=C/c1cc(Br)cc(Br)c1O)c1ccncc1	78*	79*	-4	13*	0	88*	40*
C[C@]12c3[nH]c4ccccc4c3CCN1C(=O)C(CC(=O)NCCN1CCOCC1)C[C@@H]2C(=O)N1CCOCC1 (stereo partly specified)	x	-2	x	x	0	x	x
SMILES	KLF5 inhibitor	Beta cell apopt	T cruzi inh	HIF act	A1 inh	KLF5 confirm	IEC-6 tox
C/C(=N\Nc1nc(C(C)(C)C)cs1)c1ccc(O)cc1	-14	5	22	2	-1	x	x
COC(=O)c1sc(N)c(C(=O)OC)c1COC(=O)c1c(C)noc1C	68*	19	8	1	1	42	35*
NNC(=O)c1[nH]c2ccccc2c1-c1ccccc1	82*	29	7	1	0	0	1
O=C(Nc1nc2ccccc2[nH]1)c1ccccc1F	76*	89*	-14	-2	-8	75*	46*
CCOc1ccccc1CNC(=O)C1CCN(c2nnc(C)c3c(C)n(-c4ccc(C)cc4)nc23)CC1	-3	59	57*	-5	1	x	x
COc1ccc(OC)c(C2=Nn3c(nnc3-c3cc(OC)c(OC)c(OC)c3)SC2)c1	-1	25	37	0	0	x	x
Cc1ccc2nc(NC(=O)[C@H](C)N3C(=O)C4CC=CCC4C3=O)sc2c1 (stereo partly specified)	74*	4	4	1	-1	56	3
Cc1ccc2nc(NC(=O)CCCC(=O)O)sc2c1	9	-4	-2	-6	-4	x	x
CC1=NOC(=O)/C1=C/c1ccc(-c2ccc(Cl)cc2)o1	-32	73	x	x	1	x	x
Cc1ccc(C(=O)O/N=C(\N)c2ccccn2)c(Cl)c1	96*	x	-19	-6	-9	75*	8
CCOc1ccc(N(CC(=O)Nc2ccccc2OCC)S(=O)(=O)c2c(C)noc2C)cc1	75*	41	25	1	1	79*	59*
COC(=O)c1cc(C(=O)N2CCN(c3ccccc3OC)CC2)cc([N+](=O)[O-])c1	74*	4	-75	0	0	80*	63*
COc1ccc(/C=C/C(=O)c2cc(F)ccc2OC(=O)c2ccccc2OC)cc1OC	70*	x	46	5	x	84*	40*
Nc1ccc(C(=O)Nc2ccc3nc(-c4ccncc4)[nH]c3c2)cc1	-16	8	-10	256*	1	x	x
COc1cc(C(=O)N/N=C/c2sccc2C)cc(OC)c1OC	70*	x	14	2	x	86*	63*
NC(=O)NC(CC(=O)NNC(=O)c1ccccn1)c1ccccc1Cl (stereo unspecified)	x	-4	x	x	-1	x	x
Cc1ccc(/C(O)=C2\C(=O)C(=O)N(C)C2c2cccc([N+](=O)[O-])c2)cc1 (stereo unspecified)	-12	1	-6	0	u	x	x
Cn1c(=O)c2c(-c3ccccc3)n3c4ccccc4ncc3c2n(C)c1=O	-27	2	6	-3	1	x	x
Cc1ccn2c(NC3CCCC3)c(-c3ccncc3)nc2c1	-45	-5	36	0	0	x	x
O=C(CCCc1ccccc1)c1ccc2c(c1)OCCO2	70*	-5	-3	-4	-6	88*	-5
O=C1C(=O)N(c2nccs2)C(c2ccccc2)/C1=C(\O)c1ccc2c(c1)OCCO2 (stereo unspecified)	74*	-6	-49	1	-1	54	8
Cc1nc2ccccc2c(=O)n1/N=C/c1cc(Br)ccc1O	17	38	-25	-12	-1	x	x
